Many of the other results were omitted from the sample, so hits are more common in it than they were.
bCat KO growth: beta-catenin-lacking colon tumor cell growth suppression; HCT116 beta-catenin knockout viability, CellTiter-Glo, 60 h; active compounds read low; viability, % at 10 µM; actives 1.5% (n = 140,000); AID 818;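 active = viability at or under a set limit, the compound median less 4 SD, cut at about 6% in these data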;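 note: 0% = Hyamine 1622 control at 20 µM and 100% = untreated cell control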
H69AR growth 86K: blocks growth of human H69AR lung tumor cells | viability, % at 10 µM | AID 598 | actives 6% (n = 85,000) | H69AR lung tumor viability, ATP luminescence, 72 h; active compounds read low;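 active = viability at or below 40%; inactive = viability above 40%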;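 note: multidrug resistant small cell line overexpressing MRP-1 efflux transporter; 100% = mean luminescence of untreated control wells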
HUVEC inhibit: inhibitors of human endothelial cell proliferation. HUVEC proliferation, CellTiter-Glo luminescence, 72 h; active compounds read low. viability, % at 10 µM (by protocol). actives 1.1% (n = 86,000). AID 648;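 active = viability at or below 30%; inactive = viability above 30%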;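 note: 100% = median luminescence of DMSO-only cell control wells on each plate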
HCT116 PTEN-null: suppresses growth of cells with PTEN deletion; HCT116 PTEN-null viability, CellTiter-Glo, 60 h; active compounds read low; AID 827; viability, % at 10 µM; actives 1.2% (n = 140,000);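 active = viability at or below a set limit, 4 SD under the median of all tested compounds, cut at about 3.7% in these data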;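 note: PTEN knockout HCT116 line with beta catenin targeted HCT116 as companion control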
Fibroblast inh: blocks proliferation of human lung fibroblasts. viability, % at 10 µM. AID 719. actives 1.1% (n = 85,000). LL 47 human lung fibroblast viability, ATP luminescence; active compounds read low;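 active = viability at or below 50% in the single dose screen; inactive = viability above 50%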;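 note: compound exposure lasted 72 h before the ATP readout; 100% = median luminescence of untreated cell-only wells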
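Test system: LL 47 human lung fibroblasts; Quantity: 1,150 cells/well; Buffer or medium: IMEM plus 15% FBS; Dosing: tenfold compound dosing solution, DMSO at 0.1%; Timing: overnight cell rest, 72 h compound treatment at 37 °C; Detection: ATP-based CellTiter-Glo luminescent readout; Read-out basis: viability percentage against median untreated-cell control; Controls: cell-only wells, no compound.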
The depositor's hits bear a star; / = not tested or not shown.

SMILES	bCat KO growth	H69AR growth 86K	HUVEC inhibit	HCT116 PTEN-null	Fibroblast inh
CCOC(=O)N1CC=C2C(C#N)=C(N)C(C#N)(C#N)[C@H](c3ccc(OCC)c(OCC)c3)[C@H]2C1	94	26*	60	97	79
O=C(/C=C/c1cccc(Cl)c1)c1nc2ccccc2[nH]1	0.7*	/	/	1.0*	/
CCCc1nc2oc3c(NCCN(C)C)ncnc3c2c2c1CCCC2	2.0*	8.9*	39	1.8*	4.3*
Cc1cc2n(c(=O)c1C#N)CCCN2c1ccccc1	105	41	97	106	94
Cc1nc(NC(=O)CSc2nc3cccnc3n2Cc2ccccc2)sc1C	76	18*	33	89	51
CCCCc1nc2sc3c(SCC(=O)NCc4ccco4)ncnc3c2c2c1CCC2	14	32*	56	36	47*
O=S(=O)(c1cccc(-c2nc3ccccc3s2)c1)N1CCOCC1	90	95	101	86	98
Cc1cc(C)c(OCC(=O)N/N=C/c2ccc3c(c2)OCO3)c(C)c1	32	/	/	35	/
C(=C\c1nc(N2CCCCCC2)c2ccccc2n1)/c1ccccc1	3.3*	/	/	8	/
COc1ccc(OC)c(C(=O)N2CCC(C(=O)c3ccc(F)cc3)CC2)c1	83	78	100	81	99
COc1ccc(NS(=O)(=O)c2cc(OC)ccc2NC(=O)c2cc(C)oc2C)cc1	22	21*	56	27	67
N#Cc1c(/N=C/c2ccco2)oc(-c2ccccc2)c1-c1ccccc1	98	98	109	103	92
CCOc1ccc(-c2nc(N)ncc2Oc2cccc(OC)c2)c(O)c1	48	14*	94	43	92
CCC(=O)N1N=C(c2c(-c3ccccc3)c3cc(Cl)ccc3[nH]c2=O)CC1c1ccco1 (centres undefined)	58	/	/	46	/
Cc1ccc(C2CC(C(F)(F)F)n3ncc(C(N)=O)c3N2)cc1 (centres undefined)	102	87	87	93	103
CC1(C)CC2CC(C)(CN2C(=O)c2cc(-c3ccccc3O)on2)C1 (centres undefined)	58	16*	91	47	85
O=C1c2ccccc2C(=O)C1c1ccnc2ccccc12	9	41	50	12	68
CC1CCCC(NC(=S)Nc2ccc(SC(F)F)cc2)C1C (centres undefined)	8	9.1*	47	5	34*
CC1CCCC(C)N1S(=O)(=O)c1ccc(S(=O)(=O)NCc2ccccc2)cc1 (centres undefined)	58	36*	90	41	46*
Nc1nc2ccccc2n1C(=O)CCc1ccccc1	71	26*	85	68	85
O=C(COc1ccc(Cl)cc1Cl)NN=C1CCCCC1	82	/	/	99	/
c1ccc(CSc2nnc(-c3cccnc3)o2)cc1	96	34*	87	101	100
Cc1ccc2oc(=O)c3cnn(CC(=O)Nc4ccccc4N4CCN(C)CC4)c3c2c1	19	62	2.1*	12	47*
Cc1cccc(-c2noc(CCCOc3ccc(Cl)cc3Cl)n2)c1	86	104	104	105	105
COc1ccccc1OCCn1c(C(C)O)nc2ccccc21 (centres undefined)	85	96	91	111	97
SMILES	bCat KO growth	H69AR growth 86K	HUVEC inhibit	HCT116 PTEN-null	Fibroblast inh
COc1ccc(N2C(=O)CS/C2=C\[N+](=O)[O-])cc1	86	/	/	82	/
Cc1nccc2[nH]c(=O)c(C(=O)NC3CCCCC3C)cc12 (centres undefined)	71	37*	75	81	93
Cc1ccc(CN(CC(=O)NC2CCCC2)C(=O)CSc2nnc(COc3ccccc3)o2)cc1	91	16*	48	83	86
Brc1ccc2ncnc(NCc3ccco3)c2c1	59	55	70	58	95
O=C(Nc1c(Cl)cc(Cl)cc1-c1nc2ccccc2s1)c1ccc(Br)o1	78	77	96	66	87
COc1ccc(C(CCNC(C)c2ccccc2)c2ccc(F)cc2)cc1 (centres undefined)	1.4*	/	/	1.4*	/
CCN(CC)c1ccc(/C=N/NC(=S)NCc2ccccc2)c(O)c1	20	/	/	15	/
CCC1CCCCN1c1ccc([N+](=O)[O-])cc1/C=N/NC(=O)Cn1c2ccccc2c(=O)c2ccccc21 (centres undefined)	88	/	/	91	/
Cc1ccc(NC(=O)/C(=C\c2ccc3c(c2)OCO3)NC(=O)c2ccco2)cc1	102	/	/	94	/
